Experiments:
[1] = Half life period of the compound.; format: ADME
Procedure, shortened: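 Half-life was calculated as ln2/koff (first-order decay). koff came from paired fluorescent-probe ligand exchange with recombinant human renin: 5.0×10^-8 M renin, 5.0×10^-7 M probe, pH 7.4 HEPES/octyl glucoside buffer, 37 °C, 5-min preincubation. The two curves were fitted simultaneously, with the probe rate constants held fixed.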

Renin (Homo sapiens) [2] = target: T1, Renin (Homo sapiens) (UniProt P00797); assay: (§1) Component […] rate constant by the compound against Renin was determined; design: unit not given here
T1 sequence (whole entry): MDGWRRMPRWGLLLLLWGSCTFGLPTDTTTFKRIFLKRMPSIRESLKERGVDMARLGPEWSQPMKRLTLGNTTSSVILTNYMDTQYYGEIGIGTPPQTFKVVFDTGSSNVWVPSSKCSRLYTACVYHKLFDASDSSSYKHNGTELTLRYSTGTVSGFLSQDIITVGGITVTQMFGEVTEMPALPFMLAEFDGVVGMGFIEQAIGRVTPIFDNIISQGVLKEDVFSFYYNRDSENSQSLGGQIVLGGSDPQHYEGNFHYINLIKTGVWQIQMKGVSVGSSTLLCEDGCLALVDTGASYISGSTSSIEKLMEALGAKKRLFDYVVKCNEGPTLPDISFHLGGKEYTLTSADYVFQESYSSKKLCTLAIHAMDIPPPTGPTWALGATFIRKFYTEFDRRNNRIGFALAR

Renin (Homo sapiens) [3] = target: T1, Renin (Homo sapiens); assay: as §1

| SMILES | half-life [1] | Koff (Renin (Homo sapiens) [2]) | k on (Renin (Homo sapiens) [3]) |
| --- | --- | --- | --- |
| CC(C)C[C@H](O)[C@H](O)[C@H](CC1CCCCC1)NC(=O)[C@@H](CC(=O)N(CC(=O)N(C)CCN1CCOCC1)[C@@H](C)c1ccccc1)Cc1csc(N)n1 | 2.4 min | 0.00481 | 2.07e+06 M⁻¹ s⁻¹ |
| CC(C)C[C@H](O)[C@H](O)[C@H](CC1CCCCC1)NC(=O)[C@@H](CC(=O)N(CC(=O)N(C)CCc1ccccn1)[C@@H](C)c1ccccc1)Cc1csc(N)n1 | 8.6 min | 0.00135 | 6.68e+06 M⁻¹ s⁻¹ |
| CC(C)C[C@H](O)[C@H](O)[C@H](CC1CCCCC1)NC(=O)[C@@H](CC(=O)N(CC(=O)N(C)CCN(C)C(=O)N1CCOCC1)[C@@H](C)c1ccccc1)Cc1csc(N)n1 | 8.7 min | 0.00133 | 5.43e+06 M⁻¹ s⁻¹ |
| COC1(CN(CC(=O)N(C)CCc2ccccn2)C(=O)C[C@@H](Cc2csc(N)n2)C(=O)N[C@@H](CC2CCCCC2)[C@@H](O)[C@@H](O)CC(C)C)CCCCC1 | 6.6 min | 0.00175 | 2.28e+06 M⁻¹ s⁻¹ |
| CC(C)C[C@H](O)[C@H](O)[C@H](CC1CCCCC1)NC(=O)[C@@H](CC(=O)N(CC(=O)N(C)CCC(=O)N1CCOCC1)[C@@H](C)c1ccccc1)Cc1csc(N)n1 | 8.9 min | 0.0013 | 2e+06 M⁻¹ s⁻¹ |

The remaining lines, values ahead:

| half-life [1] | Koff (Renin (Homo sapiens) [2]) | k on (Renin (Homo sapiens) [3]) | SMILES |
| --- | --- | --- | --- |
| 20.3 min | 0.000569 | 1.22e+07 M⁻¹ s⁻¹ | CC(C)C[C@H](O)[C@H](O)[C@H](CC1CCCCC1)NC(=O)[C@@H](CC(=O)N(CC(=O)N(C)CCc1ccccn1)CC1(C)CCCCC1)Cc1csc(N)n1 |
| 49.4 min | 0.000234 | 8.63e+06 M⁻¹ s⁻¹ | CC(C)C[C@H](O)[C@H](O)[C@H](CC1CCCCC1)NC(=O)[C@@H](CC(=O)N(CC(=O)N(C)CCc1ccccn1)CC1CCCCCC1)Cc1csc(N)n1 |
| 41.3 min | 0.00028 | 5.93e+06 M⁻¹ s⁻¹ | CC(C)C[C@H](O)[C@H](O)[C@H](CC1CCCCC1)NC(=O)[C@@H](CC(=O)N(CC(=O)N(C)CCc1ccccn1)CC1CCCCC1)Cc1csc(N)n1 |
